Experimental data published in ChEMBL document CHEMBL1135941, “Synthesis and biological activity of the new 5-fluorocytosine derivatives, 5'-deoxy-N-alkyloxycarbonyl-5-fluorocytosine-5'-carboxylic acid” (Bioorg Med Chem Lett, 2002).
≈ marks a conversion by molar mass, not a printed value. Where “and” joins values, the source holds several entries; their conditions need not be identical. Equal values may be shown once.

Tests used:
A549 = assay: Inhibitory concentration of compound for cytotoxicity against […] human lung cells was determined; format: functional, cell-based
Method in brief: (§1)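 MTT cytotoxicity assay on human cancer cell lines: A549 (lung), SK-OV-3 (ovarian), HCT15 (colon) and SK-MEL-2 (melanoma). Cells were incubated with compound for 3 days before the MTT read-out. Activity is reported as IC50 in μg/mL.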

HCT-15 = assay: Inhibitory concentration of compound for cytotoxicity against HCT15 human colon cells was determined; format: functional, cell-based; method in brief: as §1
SK-OV-3 = assay: Inhibitory concentration of compound for cytotoxicity against SK-OV-3 human ovarian cells was determined; format: functional, cell-based; method in brief: as §1
SK-MEL-2 = assay: Inhibitory concentration of compound for cytotoxicity against SK-MEL-2 human melanoma cells was determined; format: functional, cell-based; method in brief: as §1
[1] = Toxicity by oral administration of single dose in mice; settings: mouse, in vivo
Mus musculus [2] = assay: In vivo mean survival time of L1210 leukemic BDF1 mice when compound (0.67 mmol/kg/day) was administered orally
[3] = Toxicity by oral administration of single dose in mice for 21 days; settings: mouse, in vivo, 504 h
Mus musculus [4] = assay: In vivo mean survival time of L1210 leukemic BDF1 mice when compound (0.016 mmol/kg/day) was administered orally
Mus musculus [5] = assay: In vivo mean survival time of L1210 leukemic BDF1 mice when compound (0.0032 mmol/kg/day) was administered orally
Mus musculus [6] = assay: Percent increase in life span of L1210 leukemic BDF1 mice when compound (0.15 nmol/kg/day) was administered intravenously; format: functional
Mus musculus [7] = assay: In vivo mean survival time of L1210 leukemic BDF1 mice when compound (0.23 nmol/kg/day) was administered intravenously; format: functional

SMILES	IC50 (A549)	IC50 (HCT-15)	IC50 (SK-OV-3)	IC50 (SK-MEL-2)	LD50 [1]	MST (Mus musculus [2])	LD50 [3]	MST (Mus musculus [4])	MST (Mus musculus [5])	ILS (Mus musculus [6])	MST (Mus musculus [7])
C#CCOC(=O)Nc1nc(=O)n(C2O[C@H](C(=O)O)[C@@H](O)[C@H]2O)cc1F (stereo partly specified)	0.005 µg/mL (≈ 0.014 µM)	0.04 µg/mL (≈ 0.112 µM)	0.005 µg/mL (≈ 0.014 µM)	0.007 µg/mL (≈ 0.0196 µM)	12 mg/kg						
CCCCCOC(=O)Nc1nc(=O)n(C2O[C@H](C(=O)O)[C@@H](O)[C@H]2O)cc1F (stereo partly specified)	0.17 µg/mL (≈ 0.437 µM)	0.12 µg/mL (≈ 0.308 µM)	0.03 µg/mL (≈ 0.0771 µM)	0.03 µg/mL (≈ 0.0771 µM)		11.3 days					
O=C(Nc1nc(=O)n(C2O[C@H](C(=O)O)[C@@H](O)[C@H]2O)cc1F)Oc1ccccc1 (stereo partly specified)	0.55 µg/mL (≈ 1.39 µM)	0.39 µg/mL (≈ 0.987 µM)	0.12 µg/mL (≈ 0.304 µM)	0.1 µg/mL (≈ 0.253 µM)							
O=C(Nc1nc(=O)n(C2O[C@H](C(=O)O)[C@@H](O)[C@H]2O)cc1F)OCc1ccccc1 (stereo partly specified)	0.37 µg/mL (≈ 0.904 µM)	0.17 µg/mL (≈ 0.415 µM)	0.07 µg/mL (≈ 0.171 µM)	0.1 µg/mL (≈ 0.244 µM)							
CCOC(=O)Nc1nc(=O)n(C2O[C@H](C(=O)O)[C@@H](O)[C@H]2O)cc1F (stereo partly specified)	0.49 µg/mL (≈ 1.41 µM)	0.47 µg/mL (≈ 1.35 µM)	0.16 µg/mL (≈ 0.461 µM)	0.16 µg/mL (≈ 0.461 µM)							
C=CCOC(=O)Nc1nc(=O)n(C2O[C@H](C(=O)O)[C@@H](O)[C@H]2O)cc1F (stereo partly specified)	0.04 µg/mL (≈ 0.111 µM)	0.032 µg/mL (≈ 0.0891 µM)	0.008 µg/mL (≈ 0.0223 µM)	0.008 µg/mL (≈ 0.0223 µM)	650 mg/kg		22 mg/kg/day	24.8 days	22.1 days		
O=c1[nH]cc(F)c(=O)[nH]1 [FLUOROURACIL]	0.26 µg/mL (≈ 2 µM)	0.11 µg/mL (≈ 0.846 µM)	0.03 µg/mL (≈ 0.231 µM)	0.63 µg/mL (≈ 4.84 µM)						87.5% and 62.5%	16.5 days and 14.3 days
